Calls of active or inactive are those of the source.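 Rule for the calls: active = compound blocking at least 90% of GSTO1 probe labeling in gels, or giving a GSTO1 band over fivefold background; inactive = the rest.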
Biological target: Glutathione S-transferase omega-1 (Homo sapiens) (UniProt P78417)
Test: GSTO1 target engagement in intact cells, late-stage follow-up, mechanism study for GSTO1 inhibitor project, cell-based, MDA-MB-435, competitive ABPP, click chemistry, fluorescence (AID 463093)
Conditions: MDA-MB-435 in situ competitive ABPP, gel fluorescence; for fold labeling / inhibition: stronger effect = higher value; for inhibition: in situ competitive ABPP
Procedure, shortened: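 System – MDA-MB-435 cells, in situ treatment · Amount – soluble proteome adjusted to 1 mg/mL protein · Dosing – three compound doses on cells at 1, 0.5 and 0.25 µM · Schedule – cells 1 h 37 °C, click 1 h 25 °C · Signal – in-gel fluorescence scanning after SDS-PAGE separation · Controls – blank gel background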

Sequence of Glutathione S-transferase omega-1 (Homo sapiens) (P78417 whole entry, looked up): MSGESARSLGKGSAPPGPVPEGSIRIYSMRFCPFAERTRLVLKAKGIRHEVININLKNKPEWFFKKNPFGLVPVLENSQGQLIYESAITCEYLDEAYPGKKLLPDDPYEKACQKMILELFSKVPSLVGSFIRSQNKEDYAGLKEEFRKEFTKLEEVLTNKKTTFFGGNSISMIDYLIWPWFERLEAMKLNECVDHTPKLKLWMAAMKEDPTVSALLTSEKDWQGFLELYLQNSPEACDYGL

C#CCN(CCCN(C(=O)CCl)c1ccc([N+](=O)[O-])cc1)C(=O)C(F)(F)F
outcome (direct ABPP, click chemistry): active
fold labeling (direct ABPP, click chemistry, click labeling 0.25 uM, at 0.25 µM): > 5
fold labeling (direct ABPP, click chemistry, click labeling 0.5 uM, at 0.5 µM): > 5
fold labeling (direct ABPP, click chemistry, click labeling fold over background 1 uM, at 1 µM): > 5
inhibition (at 1 µM): 100%
inhibition (inhibition, at 0.25 µM): 99%
inhibition (inhibition, at 0.5 µM): 100%
